Values after ≈ are worked out from the molar mass of the structure shown.
Assays:
Assay type in all cases: functional
[1] = tested on: Pseudomonas aeruginosa; experiment: Antibacterial activity against Pseudomonas aeruginosa ATCC 9027 assessed as growth inhibition after 18 hrs by agar dilution method; details: ATCC 9027, 18 h
Summary of the method: (§1)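 MIC read by conventional agar dilution. Compounds were dissolved at 10.0 mg in 1 mL DMSO and diluted with 9 mL distilled water to make the stock. Two-fold serial dilutions were made in molten sterile Mueller-Hinton agar, with final levels starting at 100, 50, 25, 12.5, 6.25, 3.13, 1.56 and lower.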

[2] = tested on: Klebsiella pneumoniae; experiment: Antibacterial activity against Klebsiella pneumoniae ATCC 10031 assessed as growth inhibition after 18 hrs by agar dilution method; details: ATCC 10031, 18 h; summary of the method: as §1
[3] = tested on: Staphylococcus aureus; experiment: Antibacterial activity against Staphylococcus aureus ATCC 6538 assessed as growth inhibition after 18 hrs by agar dilution method; details: ATCC 6538, 18 h; summary of the method: as §1
[4] = tested on: Staphylococcus epidermidis; experiment: Antibacterial activity against Staphylococcus epidermidis ATCC 12228 assessed as growth inhibition after 18 hrs by agar dilution method; details: ATCC 12228, 18 h; summary of the method: as §1
[5] = tested on: Escherichia coli; experiment: Antibacterial activity against Escherichia coli ATCC 8739 assessed as growth inhibition after 18 hrs by agar dilution method; details: ATCC 8739, 18 h; summary of the method: as §1
[6] = tested on: Bacillus spizizenii; experiment: Antibacterial activity against Bacillus subtilis ATCC 6633 assessed as growth inhibition after 18 hrs by agar dilution method; details: ATCC 6633, 18 h; summary of the method: as §1
[7] = tested on: Staphylococcus aureus; experiment: Potency index, ratio of norfloxacin MIC to compound MIC for Staphylococcus aureus ATCC 6538
[8] = tested on: Pseudomonas aeruginosa; experiment: Potency index, ratio of norfloxacin MIC to compound MIC for Pseudomonas aeruginosa ATCC 9027

MIC [1] [µg/mL] | MIC [2] [µg/mL] | MIC [3] [µg/mL] | MIC [4] [µg/mL] | MIC [5] [µg/mL] | MIC [6] [µg/mL] | Compound | Ratio [7] | Ratio [8]
1.56 (≈ 3.21 µM) | 1.56 (≈ 3.21 µM) | 1.56 (≈ 3.21 µM) | 3.12 (≈ 6.44 µM) | 0.78 (≈ 1.61 µM) | 3.12 (≈ 6.44 µM) | O=C(O)c1cn(C2CC2)c2cc(N3CCN(Cc4oc(CO)cc(=O)c4O)CC3)c(F)cc2c1=O | – | –
0.195 (≈ 0.387 µM) | 0.195 (≈ 0.387 µM) | 0.097 (≈ 0.192 µM) | 0.39 (≈ 0.774 µM) | 0.78 (≈ 1.55 µM) | 0.39 (≈ 0.774 µM) | O=C(O)c1cn(C2CC2)c2cc(N3CCN(Cc4oc(CCl)cc(=O)c4O)CC3)c(F)cc2c1=O | 4 | 8
0.78 (≈ 1.47 µM) | 1.56 (≈ 2.95 µM) | 0.78 (≈ 1.47 µM) | 3.12 (≈ 5.9 µM) | 0.39 (≈ 0.737 µM) | 3.12 (≈ 5.9 µM) | COc1c(N2CCN(Cc3oc(CO)cc(=O)c3O)C(C)C2)c(F)cc2c(=O)c(C(=O)O)cn(C3CC3)c12 (stereo unspecified) | – | –
0.78 (≈ 1.42 µM) | 1.56 (≈ 2.85 µM) | 0.39 (≈ 0.712 µM) | 1.56 (≈ 2.85 µM) | 1.56 (≈ 2.85 µM) | 1.56 (≈ 2.85 µM) | COc1c(N2CCN(Cc3oc(CCl)cc(=O)c3O)C(C)C2)c(F)cc2c(=O)c(C(=O)O)cn(C3CC3)c12 (stereo unspecified) | – | –
3.12 (≈ 6.6 µM) | 1.56 (≈ 3.29 µM) | 3.12 (≈ 6.6 µM) | 6.25 (≈ 13.2 µM) | 0.78 (≈ 1.65 µM) | 0.78 (≈ 1.65 µM) | CCn1cc(C(=O)O)c(=O)c2cc(F)c(N3CCN(Cc4oc(CO)cc(=O)c4O)CC3)cc21 | – | –
1.56 (≈ 3.17 µM) | 0.78 (≈ 1.59 µM) | 1.56 (≈ 3.17 µM) | 1.56 (≈ 3.17 µM) | 0.39 (≈ 0.793 µM) | 1.56 (≈ 3.17 µM) | CCn1cc(C(=O)O)c(=O)c2cc(F)c(N3CCN(Cc4oc(CCl)cc(=O)c4O)CC3)cc21 | – | –
12.5 (≈ 26.3 µM) | 12.5 (≈ 26.3 µM) | 6.25 (≈ 13.2 µM) | 12.5 (≈ 26.3 µM) | 1.56 (≈ 3.29 µM) | 12.5 (≈ 26.3 µM) | CCn1cc(C(=O)O)c(=O)c2cc(F)c(N3CCN(Cc4oc(CO)cc(=O)c4O)CC3)nc21 | – | –
3.12 (≈ 6.18 µM) | 1.56 (≈ 3.09 µM) | 3.12 (≈ 6.18 µM) | 6.25 (≈ 12.4 µM) | 0.39 (≈ 0.772 µM) | 3.12 (≈ 6.18 µM) | CCn1cc(C(=O)O)c(=O)c2cc(F)c(N3CCN(Cc4oc(CO)cc(=O)c4O)C(C)C3)c(F)c21 (racemic) | – | –

Compound | MIC [1] [µg/mL] | MIC [2] [µg/mL] | MIC [3] [µg/mL] | MIC [4] [µg/mL] | MIC [5] [µg/mL] | MIC [6] [µg/mL] | Ratio [7] | Ratio [8]
CCn1cc(C(=O)O)c(=O)c2cc(F)c(N3CCNCC3)cc21 [NORFLOXACIN] | 1.56 (≈ 4.89 µM) | 0.39 (≈ 1.22 µM) | 0.39 (≈ 1.22 µM) | 0.39 (≈ 1.22 µM) | 0.195 (≈ 0.611 µM) | 0.195 (≈ 0.611 µM) | – | –

From ChEMBL document CHEMBL2424602, “Mannich bases of 7-piperazinylquinolones and kojic acid derivatives: synthesis, in vitro antibacterial activity and in silico study” (2013)
